Screening data deposited in PubChem by several laboratories.
pPAFAH inh – inhibitors of human plasma PAF acetylhydrolase (pPAFAH); actives 1.5% (n = 330,000); Q13093; inhibition, % at 3.39 µM; recombinant pPAFAH, FP-rhodamine probe fluorescence polarization;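 active = inhibition above the mean inhibition across the screen plus 3 SD, cut at about 25% in these data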;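 note: inhibitors block binding of the rhodamine activity-based probe so polarization drops; 0% = enzyme with DMSO and 100% = wells lacking pPAFAH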
Target sequence (Q13093 whole entry, looked up): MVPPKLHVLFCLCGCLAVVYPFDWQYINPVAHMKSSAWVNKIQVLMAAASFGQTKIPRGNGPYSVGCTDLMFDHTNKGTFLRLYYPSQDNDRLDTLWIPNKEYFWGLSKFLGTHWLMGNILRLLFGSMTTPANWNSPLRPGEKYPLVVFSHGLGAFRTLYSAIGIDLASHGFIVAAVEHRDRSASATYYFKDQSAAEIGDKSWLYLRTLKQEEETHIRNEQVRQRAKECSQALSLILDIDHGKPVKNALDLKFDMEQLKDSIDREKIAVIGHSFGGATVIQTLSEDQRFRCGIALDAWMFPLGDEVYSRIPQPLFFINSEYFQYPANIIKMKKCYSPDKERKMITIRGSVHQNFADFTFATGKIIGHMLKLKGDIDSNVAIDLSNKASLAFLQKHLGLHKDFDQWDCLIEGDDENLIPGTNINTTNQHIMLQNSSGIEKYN
Apaf1 inhib – human Apaf-1 inhibition; AID 489030; O14727; reconstituted apoptosome caspase-3 activity, DEVD-Rh110 fluorescence; inhibition, % at 20 µM; actives 0.71% (n = 330,000); active = inhibition of at least 40% at 20 µM;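 note: plate controls were DMSO wells for no effect and DEVD-CHO caspase inhibitor wells for full effect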
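Material: cell-free apoptosome with Apaf-1, procaspase-3 and caspase-9; Buffer or medium: Hepes pH 7.5 with detergent and BSA; Reagent: cytochrome c trigger plus (Z-DEVD)2-Rh110 caspase-3 substrate; Times: compound with Apaf-1, dATP, procaspase-3 30 min, then 50 min reaction, room temperature; Technique: Rh110 fluorescence intensity.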
PAFAH1B3 FP inh – PAFAH1B3 (human) inhibition. Q15102. recombinant PAFAH1B3, FP-rhodamine probe, fluorescence polarization. inhibition, % at 3.39 µM. actives 0.28% (n = 340,000). AID 492972;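 active = inhibition above the screen-wide average of all tested compounds plus 3 SD, cut at about 25% in these data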;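 note: 0% = enzyme with DMSO only and 100% = wells lacking PAFAH1B3 protein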
Target sequence (Q15102 whole entry, looked up): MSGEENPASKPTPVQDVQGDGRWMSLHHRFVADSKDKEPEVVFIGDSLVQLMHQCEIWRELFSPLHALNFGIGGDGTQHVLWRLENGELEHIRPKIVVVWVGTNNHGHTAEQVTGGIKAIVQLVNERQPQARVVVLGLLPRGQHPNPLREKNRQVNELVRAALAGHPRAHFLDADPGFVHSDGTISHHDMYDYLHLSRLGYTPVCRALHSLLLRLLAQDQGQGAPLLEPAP
PAFAH1B2 FP inh – inhibitors of human PAFAH1B2; AID 492953; actives 1.2% (n = 340,000); P68402; inhibition, % at 3.39 µM; recombinant PAFAH1B2, FP-rhodamine activity probe, fluorescence polarization;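 active = inhibition above the mean of all tested compounds plus 3 SD, cut at about 24% in these data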;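 note: 0% = enzyme with DMSO and 100% = wells lacking PAFAH1B2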
PREPL inh – human PREPL enzyme inhibition; Q4J6C6; recombinant PREPL, fluorescence polarization activity-based probe; inhibition, % at 5.96 µM; actives 0.68% (n = 320,000); in the data active = inhibition above about 43%;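 note: 0% = enzyme with DMSO and 100% = wells lacking enzyme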
PAFAH2 inh – inhibitors of human PAFAH2 | Q99487 | recombinant PAFAH2, FP-rhodamine activity probe, fluorescence polarization | inhibition, % at 3.39 µM | actives 0.99% (n = 340,000);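 active = inhibition above the mean over all tested compounds plus 3 SD, cut at about 30% in these data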;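 note: inhibitors block probe labeling of enzyme so polarization drops; 0% = enzyme with DMSO and 100% = wells lacking PAFAH2 protein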
Apaf-1 inh conf2 – Apaf-1 inhibition, single-dose confirmed. shares compounds with Apaf1 inhib. reconstituted apoptosome, caspase-3 DEVD-Rh110 fluorescence. inhibition, % at 20 µM. actives 25% (n = 1,800). AID 504614;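 active = mean inhibition of at least 40% at 20 µM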;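 note: plate controls were DMSO wells for no effect and DEVD-CHO caspase inhibitor control wells for full effect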
Rh110 interf inh – Rh110 signal interference in Apaf-1 inhibitor counter-screen; shares compounds with Apaf1 inhib; Rh110 fluorescence interference, quenched caspase reaction; activation (fluorescence interference), % at 20 µM; 1,800 tested, under 10 active;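 active = signal rise of 40% or more at 20 µM, treated as a fluorescence artifact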
Apaf1 inh interf – shows fluorescence interference in the Apaf-1 inhibitor assay format. shares compounds with Apaf1 inhib. fluorescence interference counterscreen, Apaf-1 assay format. IC50, µM. 460 tested, under 10 active. AID 588538; call rule not given here
* hit, by the source's call. Most compounds without a hit are left out; they make up all but 3.5% or so of the library.

What do the screens show for `COc1cc(NCc2ccccc2)c2ncn(C(C)C)c2c1`?
pPAFAH inh: 8.6; Apaf1 inhib: 13.2; PAFAH1B3 FP inh: 2.6; PAFAH1B2 FP inh: 4.9; PREPL inh: 0.7; PAFAH2 inh: 3.6

What do the screens show for `CCC(C)Sc1cccc(-c2nc3cc(C)ccn3c2NC2CCCCC2)c1` (centres undefined)?
pPAFAH inh: 0.5; Apaf1 inhib: 40.7*; PAFAH1B3 FP inh: 13.8; PAFAH1B2 FP inh: 3.6; PREPL inh: 14.0; PAFAH2 inh: 9.5; Apaf-1 inh conf2: 15.3; Rh110 interf inh: -15.6

What do the screens show for `O=[N+]([O-])c1ccc(N/N=C/c2ccc(O)c(O)c2O)c(S(=O)(=O)N2CCOCC2)c1`?
Apaf1 inhib: 62.7*; PAFAH1B3 FP inh: 11.3; PAFAH1B2 FP inh: 6.6; PAFAH2 inh: 12.6; Apaf-1 inh conf2: 43.0*; Rh110 interf inh: 9.3; Apaf1 inh interf: >100

Results for O=S(=O)(c1cccs1)N1CCN(c2ccccc2)CC1 ?
pPAFAH inh: 0.2; Apaf1 inhib: 0.4; PAFAH1B3 FP inh: 10.2; PAFAH1B2 FP inh: 4.4; PREPL inh: -12.2; PAFAH2 inh: -1.0

Results for CC(C)(C)c1cc(C(=S)N2CCCC2)cc(C(C)(C)C)c1O ?
Apaf1 inhib: 12.1; PAFAH1B3 FP inh: 1.9; PAFAH1B2 FP inh: -0.2; PAFAH2 inh: -0.9

Results for Nc1cc2sc(-c3ccc(C(=O)O)cc3)nc2cc1Cl ?
pPAFAH inh: 7.8; Apaf1 inhib: -2.5; PAFAH1B3 FP inh: 6.0; PAFAH1B2 FP inh: 3.4; PREPL inh: 5.5; PAFAH2 inh: 4.3

How did CN(CCn1ccnc1)Cc1cn(Cc2ccccc2)nc1-c1ccc2c(c1)OCO2 do in these assays?
pPAFAH inh: -0.7; Apaf1 inhib: 7.4; PAFAH1B3 FP inh: -2.7; PAFAH1B2 FP inh: 2.6; PREPL inh: -9.5; PAFAH2 inh: 0.5

What do the screens show for `Cc1cc(N/N=C/c2ccc(N(C)C)cc2)c2ccccc2n1`?
pPAFAH inh: 12.6; Apaf1 inhib: 6.3; PAFAH1B3 FP inh: -0.8; PAFAH1B2 FP inh: 4.0; PREPL inh: -3.8; PAFAH2 inh: -0.9

What do the screens show for `S=C(Nc1cccnc1)Nc1cccc2cnccc12`?
pPAFAH inh: 8.0; Apaf1 inhib: 86.3*; PAFAH1B3 FP inh: 2.5; PAFAH1B2 FP inh: -1.6; PREPL inh: 11.6; PAFAH2 inh: 2.8; Apaf-1 inh conf2: 15.6; Rh110 interf inh: 0.7

How did C#CCOCCOCCOCCNc1nc(N2CCN(C(=O)[C@H]([C@@H](C)CC)n3cc([C@@H](N)CC(C)C)nn3)CC2)nc(N2CCN(C(=O)[C@H](Cc3cc4ccccc4[nH]3)n3cc([C@@H](N)Cc4ccc(O)cc4)nn3)CC2)n1 do in these assays?
pPAFAH inh: 5.2; Apaf1 inhib: 56.4*; PREPL inh: 42.8; Apaf-1 inh conf2: 6.6; Rh110 interf inh: -1.0

What do the screens show for `C#CCOCCOCCOCCNc1nc(N2CCN(C(=O)CCCCCCCCCCNC(=O)[C@H](CCCCN)n3cc(CCO)nn3)CC2)nc(N2CCN(C(=O)CCCCCCCCCCNC(=O)[C@H](CCCCN)n3cc(CCCC(=O)O)nn3)CC2)n1`?
pPAFAH inh: -1.0; Apaf1 inhib: 59.1*; PAFAH1B3 FP inh: 4.6; PAFAH1B2 FP inh: -5.0; PREPL inh: 28.4; PAFAH2 inh: 1.3; Apaf-1 inh conf2: 33.9; Rh110 interf inh: 8.5

Results for O=C(COc1ccccc1/C=C1\SC(=O)NC1=O)Nc1ccc(F)cc1 ?
pPAFAH inh: -5.6; Apaf1 inhib: 8.2; PAFAH1B3 FP inh: -6.1; PAFAH1B2 FP inh: -4.7; PREPL inh: 8.3; PAFAH2 inh: -1.8

How did C#CCOCCOCCOCCNc1nc(N2CCN(C(=O)CCCCCCCCCCNC(=O)Cn3cc(CCCCCN)nn3)CC2)nc(N2CCN(C(=O)CCCCCCCCCCNC(=O)[C@@H]([C@H](C)O)n3cc(C)nn3)CC2)n1 do in these assays?
pPAFAH inh: 5.3; Apaf1 inhib: 49.1*; PAFAH1B3 FP inh: -0.9; PAFAH1B2 FP inh: 0.4; PREPL inh: 39.9; PAFAH2 inh: 1.1; Apaf-1 inh conf2: 40.4*; Rh110 interf inh: 17.5; Apaf1 inh interf: >100

Results for Cc1ccc(NC2=C(N3CCOCC3)C(=O)c3ccccc3C2=O)cc1 ?
pPAFAH inh: 4.2; Apaf1 inhib: 59.0*; PAFAH1B3 FP inh: 32.7*; PAFAH1B2 FP inh: 7.6; PREPL inh: 12.6; PAFAH2 inh: 33.1*; Apaf-1 inh conf2: 81.1*; Rh110 interf inh: 9.3; Apaf1 inh interf: >100

What do the screens show for `CC[C@H](C)[C@@H]1NC(=O)[C@H]([C@@H](C)CC)NC(=O)[C@@H](CC(C)C)NC(=O)[C@H](Cc2ccccc2)NC(=O)[C@H](Cc2ccccc2)NC(=O)[C@@H]2CCCN2C(=O)[C@@H]2CCCN2C(=O)[C@H](C(C)C)NC(=O)[C@H](CC(C)C)NC1=O`?
pPAFAH inh: 2.1; Apaf1 inhib: 53.7*; PAFAH1B3 FP inh: 3.9; PAFAH1B2 FP inh: 2.2; PREPL inh: -2.4; PAFAH2 inh: -3.1; Apaf-1 inh conf2: 18.6; Rh110 interf inh: 9.5

Results for Cc1ncc([N+](=O)[O-])n1CC(=O)Nc1ccc(Br)cc1 ?
pPAFAH inh: 5.3; Apaf1 inhib: 2.8; PAFAH1B3 FP inh: 7.5; PAFAH1B2 FP inh: 4.2; PREPL inh: 6.1; PAFAH2 inh: -3.1

How did CC1(OC(=O)C2CCCC2)C(=O)C=C2C=C(c3ccsc3)N(CCCCO)C=C2C1=O (centres undefined) do in these assays?
pPAFAH inh: 3.5; Apaf1 inhib: 54.2*; PAFAH1B3 FP inh: 14.4; PAFAH1B2 FP inh: 5.2; PREPL inh: 17.0; PAFAH2 inh: -0.5; Apaf-1 inh conf2: 35.6; Rh110 interf inh: 0.3

Results for Nc1ccccc1SCC1CSc2nc3ccccc3c(=O)n21 (centres undefined) ?
pPAFAH inh: 3.9; Apaf1 inhib: 7.0; PAFAH1B3 FP inh: 0.5; PAFAH1B2 FP inh: -6.8; PREPL inh: 22.1; PAFAH2 inh: 4.0

Results for CC(C)CN(CC(C)C)C(=O)Nc1ccc(F)cc1F ?
pPAFAH inh: -0.9; Apaf1 inhib: -13.6; PAFAH1B3 FP inh: -0.3; PAFAH1B2 FP inh: 13.8; PREPL inh: -5.5; PAFAH2 inh: 2.2

What do the screens show for `O=C1CC(N2CCOCC2)=NN1c1ccc([N+](=O)[O-])cc1`?
pPAFAH inh: 10.1; Apaf1 inhib: 94.4*; PAFAH1B3 FP inh: 15.2; PAFAH1B2 FP inh: 7.0; PREPL inh: -1.9; PAFAH2 inh: 5.9; Apaf-1 inh conf2: 14.9; Rh110 interf inh: 5.7

Results for CC(C)(C)C1CCC(=NNc2nc3ccccc3[nH]2)CC1 (centres undefined) ?
pPAFAH inh: 8.6; Apaf1 inhib: 3.3; PAFAH1B3 FP inh: 8.6; PAFAH1B2 FP inh: 9.5; PREPL inh: 22.8; PAFAH2 inh: 5.9

What do the screens show for `COc1ccc(CN(C)C(=O)Cc2ccc(OC)c(S(=O)(=O)N3CCOCC3)c2)cc1OC`?
pPAFAH inh: 0.7; Apaf1 inhib: 59.8*; PAFAH1B3 FP inh: 6.5; PAFAH1B2 FP inh: 1.1; PREPL inh: 13.7; PAFAH2 inh: 5.0; Apaf-1 inh conf2: 33.6; Rh110 interf inh: -1.6
